Data taken from ChEMBL document CHEMBL3351777, “Further studies on pyrazolo[1',5':1,6]pyrimido[4,5-d]pyridazin-4(3H)-ones as potent and selective human A1 adenosine receptor antagonists” (Eur J Med Chem, 2015).
Calls of active or inactive are those of the source. No cut-off for these calls is given here.

Columns and labels:
Adenosine receptor A1 [1] = biological target: T1, Adenosine receptor A1 (Homo sapiens, UniProt P30542); test: Displacement of [3H]DPCPX from human adenosine A1 receptor expressed in CHO cells after 120 mins; format: cell-based
T1 sequence (P30542 whole entry): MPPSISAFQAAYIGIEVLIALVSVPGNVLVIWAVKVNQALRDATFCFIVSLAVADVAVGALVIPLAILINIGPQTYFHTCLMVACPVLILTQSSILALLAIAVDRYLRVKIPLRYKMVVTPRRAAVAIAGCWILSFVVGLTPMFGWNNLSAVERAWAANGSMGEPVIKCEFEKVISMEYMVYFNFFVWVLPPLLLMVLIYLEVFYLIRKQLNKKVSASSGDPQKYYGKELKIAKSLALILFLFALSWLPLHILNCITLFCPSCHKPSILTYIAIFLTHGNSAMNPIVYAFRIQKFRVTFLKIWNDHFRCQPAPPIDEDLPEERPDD

Adenosine receptor A2a [2] = biological target: T2, Adenosine receptor A2a (Homo sapiens, UniProt P29274); test: Displacement of [3H]NECA from human adenosine A2A receptor expressed in CHO cells at 10 uM after 120 mins; format: cell-based
T2 sequence (P29274 whole entry): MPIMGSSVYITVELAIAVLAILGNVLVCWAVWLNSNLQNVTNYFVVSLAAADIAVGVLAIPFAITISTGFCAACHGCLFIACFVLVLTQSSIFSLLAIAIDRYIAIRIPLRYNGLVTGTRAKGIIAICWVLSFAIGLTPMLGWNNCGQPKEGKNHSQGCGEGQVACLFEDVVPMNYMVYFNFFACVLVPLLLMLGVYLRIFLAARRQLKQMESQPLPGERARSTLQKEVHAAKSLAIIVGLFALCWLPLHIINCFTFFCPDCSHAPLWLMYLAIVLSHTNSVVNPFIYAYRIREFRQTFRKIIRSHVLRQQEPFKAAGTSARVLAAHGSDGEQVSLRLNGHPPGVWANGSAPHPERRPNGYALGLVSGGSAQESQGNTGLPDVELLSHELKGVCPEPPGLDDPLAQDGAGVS

[3] = biological target: T3, Adenosine receptor A3 (Homo sapiens) (UniProt P0DMS8); test: Displacement of [125I]AB-MECA from human adenosine A3 receptor expressed in CHO cells at 10 uM after 120 mins; format: cell-based
T3 sequence (whole entry): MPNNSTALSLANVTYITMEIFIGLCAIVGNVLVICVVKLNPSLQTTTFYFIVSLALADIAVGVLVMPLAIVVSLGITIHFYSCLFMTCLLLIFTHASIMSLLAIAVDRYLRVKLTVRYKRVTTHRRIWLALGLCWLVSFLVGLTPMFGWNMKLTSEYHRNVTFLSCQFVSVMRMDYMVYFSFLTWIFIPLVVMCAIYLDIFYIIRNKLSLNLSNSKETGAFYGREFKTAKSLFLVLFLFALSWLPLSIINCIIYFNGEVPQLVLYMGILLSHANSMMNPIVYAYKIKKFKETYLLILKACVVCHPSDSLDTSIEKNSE

[4] = biological target: T4, Adenosine receptor A2b (Homo sapiens) (UniProt P29275); test: Antagonist activity at human recombinant adenosine A2B receptor expressed in CHO cells assessed as inhibition of NECA-induced cAMP accumulation at 10 uM after 15 mins by liquid scintillation spectrometry; format: functional, cell-based; design: scale not given: the % may be the effect or the level left
T4 sequence (whole entry): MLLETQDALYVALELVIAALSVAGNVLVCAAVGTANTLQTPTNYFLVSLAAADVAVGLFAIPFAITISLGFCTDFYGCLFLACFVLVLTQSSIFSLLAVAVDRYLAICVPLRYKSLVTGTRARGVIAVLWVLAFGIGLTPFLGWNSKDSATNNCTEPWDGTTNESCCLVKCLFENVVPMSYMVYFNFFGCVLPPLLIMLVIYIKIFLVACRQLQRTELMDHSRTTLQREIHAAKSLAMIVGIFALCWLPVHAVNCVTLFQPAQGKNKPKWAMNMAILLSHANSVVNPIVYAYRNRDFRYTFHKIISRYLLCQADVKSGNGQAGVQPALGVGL
Summary of the method: (§1)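 CHO cells expressing human A2B receptor, plated about 30000 per well and used after 24 h. Preincubated 15 min at 37 °C in DMEM with ADA (1 U/mL) and Ro20-1724 (20 μM). Compound at 10 μM was tested alone or with an EC50 concentration of NECA determined the same day. cAMP was measured by [3H]cAMP competition with bovine adrenal binding protein. Output is % of cAMP production versus agonist maximal effect.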

[5] = biological target: T4, Adenosine receptor A2b (Homo sapiens); test: Agonist activity at human recombinant adenosine A2B receptor expressed in CHO cells assessed as cAMP accumulation at 10 uM after 15 mins by liquid scintillation spectrometry (reference value: 50%); format: functional, cell-based; summary of the method: as §1
Mus musculus [6] = organism: Mus musculus; test: Toxicity in Swiss albino mouse assessed as change in gross behavior by rotarod test relative to control; format: organism-based; conditions: in vivo
Summary of the method: (§2)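 Male Swiss albino mice on the rota-rod, counting falls from the rotating rod at the doses used in passive avoidance. Compared with saline- and CMC-treated mice.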

Mus musculus [7] = organism: Mus musculus; test: Toxicity in Swiss albino mouse assessed as change in motor coordination by measuring number of falls from the rotating rod by rotarod test relative to control; format: organism-based; conditions: in vivo; summary of the method: as §2
[8] = biological target: T5, Adenosine receptor A1 (Homo sapiens) (UniProt P30542); test: Displacement of [3H]DPCPX from human adenosine A1 receptor expressed in CHO cells at 10 uM after 120 mins; format: cell-based
T5 sequence (whole entry): T1 sequence (P30542 whole entry)

Adenosine receptor A2a [9] = biological target: T2, Adenosine receptor A2a; test: Displacement of [3H]NECA from human adenosine A2A receptor expressed in CHO cells after 120 mins; format: cell-based
Adenosine receptor A3 = biological target: T6, Adenosine receptor A3 (Homo sapiens, UniProt P0DMS8); test: Displacement of [125I]AB-MECA from human adenosine A3 receptor expressed in CHO cells after 120 mins; format: cell-based
T6 sequence (P0DMS8 whole entry): T3 sequence (whole entry)

Adenosine receptor A1 [10] = biological target: T1, Adenosine receptor A1; test: Antagonist activity at human recombinant adenosine A1 receptor expressed in CHO cells assessed as inhibition of NECA-induced cAMP accumulation after 15 mins by liquid scintillation spectrometry; format: functional, cell-based
Summary of the method: (§3)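 Human A1-transfected CHO cells, preincubated 15 min at 37 °C with ADA (1 U/mL) and Ro20-1724 (20 μM). Cells received 1 μM forskolin plus 100 nM NECA, with or without compound (1 nM–10 μM), for 15 min. Stopped with 0.4 N HCl and neutralized with KOH. cAMP was measured by [3H]cAMP (2 nM) binding-protein competition, 150 min at 0 °C, with filtration and scintillation counting. Levels are % of forskolin (100%). Mean ± SEM of ≥3 experiments in duplicate.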

Mus musculus [11] = test: Antiamnesic activity in Swiss albino mouse CPA-induced amnesia model assessed as time taken to enter dark compartment during training session at 3 mg/kg, ip administered 30 mins prior to session by passive avoidance test (reference value: 16.6 +/- 4.1 secs); format: functional; conditions: route intraperitoneal
Mus musculus [12] = test: Antiamnesic activity in Swiss albino mouse CPA-induced amnesia model assessed as time taken to enter dark compartment during retention session at 3 mg/kg, ip administered 30 mins prior to session by passive avoidance test (reference value: 61.2 +/- 9.0 secs); format: functional; conditions: route intraperitoneal
[13] = biological target: T5, Adenosine receptor A1 (Homo sapiens); test: Antagonist activity at human recombinant adenosine A1 receptor expressed in CHO cells assessed as inhibition of NECA-induced cAMP accumulation at 1 nM to 10 uM after 15 mins by liquid scintillation spectrometry; format: functional, cell-based; summary of the method: as §3

Row | SMILES | Ki (Adenosine receptor A1 [1]) | inhibition (Adenosine receptor A2a [2]) | inhibition [3] | Activity [4] | Activity [5] | Activity (Mus musculus [6]) | Activity (Mus musculus [7]) | inhibition [8] | Ki (Adenosine receptor A2a [9]) | Ki (Adenosine receptor A3) | IC50 (Adenosine receptor A1 [10]) | Time (Mus musculus [11]) | Time (Mus musculus [12]) | Activity [13]
1 | S=c1c2ncn3nc(-c4ccccc4)cc3c2c(C2CCCCC2)nn1Cc1ccccc1 | 9.5 nM | 8% | 31% | 58.9% | 4.8% | Non-toxic | Non-toxic | – | – | – | – | – | – | –
2 | O=c1c2ncn3nc(-c4ccccc4)cc3c2c(-c2ccc(Cl)cc2)nn1Cc1ccccc1 | – | 56% | 31% | – | – | Non-toxic | Non-toxic | 26% | – | – | – | – | – | –
3 | CCc1nc2c(=O)n(Cc3ccccc3)nc(C3CCCC3)c2c2cc(-c3ccccc3)nn12 | 3.5 nM | – | 43% | – | – | Non-toxic | Non-toxic | – | 662 nM | – | – | – | – | –
4 | Cc1nc2c(=O)n(Cc3ccccc3)nc(-c3cccs3)c2c2cc(-c3ccccc3)nn12 | – | – | 15% | – | – | Non-toxic | Non-toxic | 21% | 2600 nM | – | – | – | – | –
5 | CCc1nc2c(=O)n(Cc3ccccc3)nc(C3CCCCC3)c2c2cc(-c3ccccc3)nn12 | 15.2 nM | 0% | 40% | – | – | Non-toxic | Non-toxic | – | – | – | – | – | – | –
6 | Cc1nc2c(=O)n(Cc3ccccc3)nc(C3CCCCC3)c2c2cc(-c3ccccc3)nn12 | 9.5 nM | 7% | 35% | 57.8% | 2.1% | Non-toxic | Non-toxic | – | – | – | – | – | – | –
7 | O=c1c2ncn3nc(-c4ccccc4)cc3c2c(C2CCCC2)nn1Cc1ccccc1 | 32.3 nM | – | – | – | – | Non-toxic | Non-toxic | – | 75.5 nM | 64 nM | – | – | – | –
8 | O=c1c2ncn3nc(-c4ccccc4)cc3c2c(-c2ccsc2)nn1Cc1ccccc1 | – | – | 24% | – | – | Non-toxic | Non-toxic | 26% | 69.2 nM | – | – | – | – | –
9 | S=c1c2ncn3nc(-c4ccccc4)cc3c2c(C2CCCC2)nn1Cc1ccccc1 | 12.9 nM | 37% | 54% | – | – | Non-toxic | Non-toxic | – | – | – | – | – | – | –
10 | CCc1nc2c(=S)n(Cc3ccccc3)nc(C3CCCCC3)c2c2cc(-c3ccccc3)nn12 | – | 0% | 42% | – | – | Non-toxic | Non-toxic | – | – | – | – | – | – | –
11 | O=c1c2ncn3nc(-c4ccccc4)cc3c2c(C2CCCCC2)nn1Cc1ccccc1 | 172 nM | 56% | – | – | – | Non-toxic | Non-toxic | – | – | 308 nM | – | – | – | –
12 | Cc1nc2c(=S)n(Cc3ccccc3)nc(C3CCCC3)c2c2cc(-c3ccccc3)nn12 | – | 18% | 13% | – | – | Non-toxic | Non-toxic | 51% | – | – | – | – | – | –
13 | Cc1nc2c(=O)n(Cc3ccccc3)nc(C3CCCC3)c2c2cc(-c3ccccc3)nn12 | 6.2 nM | 53% | 41% | – | – | Non-toxic | Non-toxic | – | – | – | 5.1 nM | – | – | –
14 | CCc1nc2c(=O)n(Cc3ccccc3)nc(-c3ccsc3)c2c2cc(-c3ccccc3)nn12 | – | 41% | 36% | – | – | Non-toxic | Non-toxic | 5% | – | – | – | – | – | –
15 | CCc1nc2c(=S)n(Cc3ccccc3)nc(C3CCCC3)c2c2cc(-c3ccccc3)nn12 | 4.7 nM | 35% | 24% | – | – | Non-toxic | Non-toxic | – | – | – | – | – | – | –
16 | O=c1c2ncn3nc(-c4ccccc4)cc3c2c(-c2cccnc2)nn1Cc1ccccc1 | – | – | 21% | – | – | Non-toxic | Non-toxic | – | – | – | – | – | – | –
17 | O=c1c2ncn3nc(-c4ccccc4)cc3c2c(-c2cccs2)nn1Cc1ccccc1 | – | – | 16% | – | – | Non-toxic | Non-toxic | 45% | 51 nM | – | – | – | – | –
18 | Cc1nc2c(=O)n(Cc3ccccc3)nc(-c3ccc(Cl)cc3)c2c2cc(-c3ccccc3)nn12 | – | 28% | 25% | – | – | Non-toxic | Non-toxic | 24% | – | – | – | – | – | –
19 | Cc1nc2c(=S)n(Cc3ccccc3)nc(C3CCCCC3)c2c2cc(-c3ccccc3)nn12 | – | 0% | 30% | – | – | Non-toxic | Non-toxic | 33% | – | – | – | – | – | –
20 | CCCn1c(=O)c2[nH]c(C3CCCC3)nc2n(CCC)c1=O [1,3-DIPROPYL-8-CYCLOPENTYLXANTHINE [DPCPX]] | – | – | – | – | – | – | – | – | – | – | – | 0.275 min | 1.53 min | –
21 | Cc1nc2c(=O)n(Cc3ccccc3)nc(-c3ccsc3)c2c2cc(-c3ccccc3)nn12 | – | 57% | 37% | – | – | Non-toxic | Non-toxic | 8% | – | – | – | – | – | –
22 | CCc1nc2c(=O)n(Cc3ccccc3)nc(-c3ccc(Cl)cc3)c2c2cc(-c3ccccc3)nn12 | – | 10% | 51% | – | – | Non-toxic | Non-toxic | 35% | – | – | – | – | – | inactive
23 | CCc1nc2c(=O)n(Cc3ccccc3)nc(-c3cccs3)c2c2cc(-c3ccccc3)nn12 | – | 65% | 30% | – | – | Non-toxic | Non-toxic | 16% | – | – | – | – | – | inactive
